Measured values reported in ChEMBL document CHEMBL1138841, “An orally bioavailable, functionally selective inverse agonist at the benzodiazepine site of GABAA alpha5 receptors with cognition enhancing properties” (J Med Chem, 2004).

What was measured:
[1] = target: GABA-A receptor; alpha-5/beta-3/gamma-2 (Homo sapiens) (UniProt P18507+P28472+P31644); assay: In vitro percent efficacy against human gamma-aminobutyric-acid A receptor alpha-5-beta-3-gamma-2 expressed in L(tk-) cells; format: cell-based
Method in brief: (§1)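 Whole-cell patch clamp on mouse fibroblast L(tk-) cells stably expressing human αxβ3γ2 receptors. Efficacy is the maximum % modulation of current evoked by a submaximal (EC20) GABA concentration. Mean ± SEM from at least five individually fitted concentration–response curves per subtype.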

[2] = target: GABA-A receptor; alpha-2/beta-3/gamma-2 (Homo sapiens) (UniProt P18507+P28472+P47869); assay: In vitro percent efficacy against human gamma-aminobutyric-acid A receptor alpha-2-beta-3-gamma-2 expressed in L(tk-) cells; format: cell-based; method in brief: as §1
[3] = target: GABA-A receptor; alpha-1/beta-3/gamma-2 (Homo sapiens) (UniProt P14867+P18507+P28472); assay: In vitro percent efficacy against human gamma-aminobutyric-acid A receptor alpha-1-beta-3-gamma-2 expressed in L(tk-) cells; format: cell-based; method in brief: as §1
[4] = target: GABA-A receptor; alpha-3/beta-3/gamma-2 (Homo sapiens) (UniProt P18507+P28472+P34903); assay: In vitro percent efficacy against human gamma-aminobutyric-acid A receptor alpha-3-beta-3-gamma-2 expressed in L(tk-) cells; format: cell-based; method in brief: as §1
[5] = Oral bioavailability in dog; format: ADME, organism-based, Canis lupus familiaris; conditions: in vivo
[6] = target: GABA A receptor alpha-4/beta-3/gamma-2 (Homo sapiens, UniProt P18507+P28472+P48169); assay: Binding affinity towards gamma-aminobutyric-acid GABA-A receptor alpha-4-beta-3-gamma-2; format: protein-complex assay
Sequence of GABA A receptor alpha-4/beta-3/gamma-2 (P48169 whole entry, one chain of several): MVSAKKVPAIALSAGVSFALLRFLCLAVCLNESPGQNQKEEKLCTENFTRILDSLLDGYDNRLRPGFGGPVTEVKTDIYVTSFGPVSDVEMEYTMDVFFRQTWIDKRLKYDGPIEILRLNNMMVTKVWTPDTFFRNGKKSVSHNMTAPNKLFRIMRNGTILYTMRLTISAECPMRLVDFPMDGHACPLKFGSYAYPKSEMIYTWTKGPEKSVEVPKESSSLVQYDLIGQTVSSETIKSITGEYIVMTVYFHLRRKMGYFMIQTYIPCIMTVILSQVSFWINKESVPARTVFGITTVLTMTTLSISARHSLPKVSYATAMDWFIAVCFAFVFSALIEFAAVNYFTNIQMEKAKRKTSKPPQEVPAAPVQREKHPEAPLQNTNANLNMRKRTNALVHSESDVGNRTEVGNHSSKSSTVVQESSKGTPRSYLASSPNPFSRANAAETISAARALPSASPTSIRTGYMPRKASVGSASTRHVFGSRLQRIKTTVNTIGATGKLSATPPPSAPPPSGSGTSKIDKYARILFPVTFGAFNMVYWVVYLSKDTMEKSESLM

[7] = target: GABA-A receptor; anion channel (Rattus norvegicus) (UniProt O09028+P15431+P18506+P18508+P19969+P20236+P23574+P23576+P28471+P28473+P30191+P62813+P63079+P63138+Q91ZM7+Q9ES14); assay: Concentration required to occupy 50% of gamma-aminobutyric-acid GABA-A receptor alpha subtype at 0.75 hr after dose; format: protein-complex assay
Method in brief: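 Rats dosed orally in 0.5% Methocel vehicle; occupancy of the benzodiazepine binding site measured 0.75 h postdose by in vivo [3H]Ro 15-1788 binding. Dose giving 50% occupancy read from the dose–occupancy relationship.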

[8] = Oral bioavailability in rat; format: ADME, organism-based; conditions: in vivo
[9] = target: T1, GABA-A receptor; alpha-2/beta-3/gamma-2 (Homo sapiens, UniProt P18507+P28472+P47869); assay: Displacement of [3H]-Ro- 15-1788 from human gamma-aminobutyric-acid GABA-A receptor alpha-2-beta-3-gamma-2 expressed in L(tk-) cells; format: cell-based
T1 sequence (P18507 whole entry): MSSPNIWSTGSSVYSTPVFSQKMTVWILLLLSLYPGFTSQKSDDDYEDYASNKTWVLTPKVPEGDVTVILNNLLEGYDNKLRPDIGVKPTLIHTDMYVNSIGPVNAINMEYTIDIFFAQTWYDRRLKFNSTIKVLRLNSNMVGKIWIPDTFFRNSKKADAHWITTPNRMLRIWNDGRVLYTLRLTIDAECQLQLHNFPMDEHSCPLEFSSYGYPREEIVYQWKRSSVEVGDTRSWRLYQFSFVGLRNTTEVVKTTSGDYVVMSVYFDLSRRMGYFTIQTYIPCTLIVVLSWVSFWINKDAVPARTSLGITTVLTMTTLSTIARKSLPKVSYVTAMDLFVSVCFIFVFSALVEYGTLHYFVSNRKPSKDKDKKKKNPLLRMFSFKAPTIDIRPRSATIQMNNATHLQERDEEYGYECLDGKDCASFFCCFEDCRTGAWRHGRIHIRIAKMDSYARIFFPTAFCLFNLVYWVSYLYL
T1 sequence (P28472 whole entry): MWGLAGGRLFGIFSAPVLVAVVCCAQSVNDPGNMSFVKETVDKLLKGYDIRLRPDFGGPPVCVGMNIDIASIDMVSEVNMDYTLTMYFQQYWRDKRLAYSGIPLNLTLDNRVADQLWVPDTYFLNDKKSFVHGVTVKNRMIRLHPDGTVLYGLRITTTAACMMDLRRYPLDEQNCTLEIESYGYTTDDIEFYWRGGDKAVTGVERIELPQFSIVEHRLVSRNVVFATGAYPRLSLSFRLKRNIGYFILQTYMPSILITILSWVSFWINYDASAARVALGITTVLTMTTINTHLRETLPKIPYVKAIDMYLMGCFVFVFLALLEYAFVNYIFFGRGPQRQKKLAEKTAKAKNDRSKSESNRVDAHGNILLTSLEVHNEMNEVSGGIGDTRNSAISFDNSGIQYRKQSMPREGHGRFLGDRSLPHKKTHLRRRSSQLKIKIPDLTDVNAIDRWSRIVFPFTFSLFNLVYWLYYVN
T1 sequence (P47869 whole entry): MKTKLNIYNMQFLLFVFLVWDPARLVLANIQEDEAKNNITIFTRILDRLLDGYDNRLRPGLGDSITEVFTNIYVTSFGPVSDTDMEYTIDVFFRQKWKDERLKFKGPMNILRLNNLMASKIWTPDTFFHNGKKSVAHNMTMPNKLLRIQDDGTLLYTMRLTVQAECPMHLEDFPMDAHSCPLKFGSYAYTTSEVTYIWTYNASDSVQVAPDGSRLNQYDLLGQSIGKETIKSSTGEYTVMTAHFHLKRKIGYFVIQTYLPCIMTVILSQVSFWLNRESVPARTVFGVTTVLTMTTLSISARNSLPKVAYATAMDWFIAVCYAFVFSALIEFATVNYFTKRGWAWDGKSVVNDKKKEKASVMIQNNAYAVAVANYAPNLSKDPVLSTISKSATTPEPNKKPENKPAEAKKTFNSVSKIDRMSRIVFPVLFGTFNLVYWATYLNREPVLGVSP

[10] = target: T2, GABA-A receptor; alpha-1/beta-3/gamma-2 (Homo sapiens, UniProt P14867+P18507+P28472); assay: Displacement of [3H]-Ro- 15-1788 from human gamma-aminobutyric-acid GABA-A receptor alpha-1-beta-3-gamma-2 expressed in L(tk-) cells; format: cell-based
T2 sequence (P14867 whole entry): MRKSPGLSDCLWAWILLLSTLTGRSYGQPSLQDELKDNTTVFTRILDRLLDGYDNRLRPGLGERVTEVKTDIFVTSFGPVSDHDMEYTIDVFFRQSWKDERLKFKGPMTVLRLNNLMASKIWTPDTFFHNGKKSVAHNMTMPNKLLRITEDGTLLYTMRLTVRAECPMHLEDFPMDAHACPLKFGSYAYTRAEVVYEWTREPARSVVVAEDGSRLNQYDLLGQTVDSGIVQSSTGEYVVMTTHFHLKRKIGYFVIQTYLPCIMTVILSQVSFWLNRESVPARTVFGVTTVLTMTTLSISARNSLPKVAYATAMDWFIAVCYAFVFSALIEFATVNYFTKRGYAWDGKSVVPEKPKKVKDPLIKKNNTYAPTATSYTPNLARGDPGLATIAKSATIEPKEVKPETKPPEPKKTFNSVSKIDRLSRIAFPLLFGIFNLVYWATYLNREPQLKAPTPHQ
T2 sequence (P18507 whole entry): T1 sequence (P18507 whole entry)
T2 sequence (P28472 whole entry): T1 sequence (P28472 whole entry)

[11] = target: GABA-A receptor; alpha-6/beta-3/gamma-2 (Homo sapiens, UniProt P18507+P28472+Q16445); assay: Binding affinity towards gamma-aminobutyric-acid GABA-A receptor alpha-6-beta-3-gamma-2; format: protein-complex assay
Sequence of GABA-A receptor; alpha-6/beta-3/gamma-2 (Q16445 whole entry, one chain of several): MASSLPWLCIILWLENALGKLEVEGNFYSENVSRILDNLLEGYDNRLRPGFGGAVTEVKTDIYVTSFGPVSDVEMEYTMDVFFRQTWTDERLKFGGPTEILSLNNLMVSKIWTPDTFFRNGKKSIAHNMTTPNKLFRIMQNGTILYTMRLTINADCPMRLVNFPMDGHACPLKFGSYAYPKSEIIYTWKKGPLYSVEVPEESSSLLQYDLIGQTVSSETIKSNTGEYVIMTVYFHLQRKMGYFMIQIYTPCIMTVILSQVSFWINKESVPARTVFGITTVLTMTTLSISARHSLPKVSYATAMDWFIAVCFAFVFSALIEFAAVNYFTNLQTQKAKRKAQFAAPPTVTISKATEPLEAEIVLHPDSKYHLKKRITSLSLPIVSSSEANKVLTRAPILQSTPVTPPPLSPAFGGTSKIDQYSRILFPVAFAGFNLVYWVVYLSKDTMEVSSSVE

[12] = target: T3, GABA-A receptor; alpha-3/beta-3/gamma-2 (Homo sapiens, UniProt P18507+P28472+P34903); assay: Displacement of [3H]-Ro- 15-1788 from human gamma-aminobutyric-acid GABA-A receptor alpha-3-beta-3-gamma-2 expressed in L(tk-) cells; format: cell-based
T3 sequence (P18507 whole entry): T1 sequence (P18507 whole entry)
T3 sequence (P28472 whole entry): T1 sequence (P28472 whole entry)
T3 sequence (P34903 whole entry): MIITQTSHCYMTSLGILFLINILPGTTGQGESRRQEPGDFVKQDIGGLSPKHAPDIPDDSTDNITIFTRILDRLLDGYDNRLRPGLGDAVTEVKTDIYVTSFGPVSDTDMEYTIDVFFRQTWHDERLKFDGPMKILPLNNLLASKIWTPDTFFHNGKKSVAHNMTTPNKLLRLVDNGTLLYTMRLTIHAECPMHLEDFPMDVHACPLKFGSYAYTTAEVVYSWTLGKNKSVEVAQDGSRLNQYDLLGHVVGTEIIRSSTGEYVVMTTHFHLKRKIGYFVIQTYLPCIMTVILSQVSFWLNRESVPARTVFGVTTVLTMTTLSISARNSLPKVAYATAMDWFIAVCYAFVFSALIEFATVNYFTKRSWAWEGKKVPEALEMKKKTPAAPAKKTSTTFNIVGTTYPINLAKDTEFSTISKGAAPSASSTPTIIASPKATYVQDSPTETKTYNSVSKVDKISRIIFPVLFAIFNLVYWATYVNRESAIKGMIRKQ

[13] = target: T4, GABA-A receptor; alpha-5/beta-3/gamma-2 (Homo sapiens, UniProt P18507+P28472+P31644); assay: Displacement of [3H]-Ro- 15-1788 from human gamma-aminobutyric-acid GABA-A receptor alpha-5-beta-3-gamma-2 expressed in L(tk-) cells; format: cell-based
T4 sequence (P18507 whole entry): T1 sequence (P18507 whole entry)
T4 sequence (P28472 whole entry): T1 sequence (P28472 whole entry)
T4 sequence (P31644 whole entry): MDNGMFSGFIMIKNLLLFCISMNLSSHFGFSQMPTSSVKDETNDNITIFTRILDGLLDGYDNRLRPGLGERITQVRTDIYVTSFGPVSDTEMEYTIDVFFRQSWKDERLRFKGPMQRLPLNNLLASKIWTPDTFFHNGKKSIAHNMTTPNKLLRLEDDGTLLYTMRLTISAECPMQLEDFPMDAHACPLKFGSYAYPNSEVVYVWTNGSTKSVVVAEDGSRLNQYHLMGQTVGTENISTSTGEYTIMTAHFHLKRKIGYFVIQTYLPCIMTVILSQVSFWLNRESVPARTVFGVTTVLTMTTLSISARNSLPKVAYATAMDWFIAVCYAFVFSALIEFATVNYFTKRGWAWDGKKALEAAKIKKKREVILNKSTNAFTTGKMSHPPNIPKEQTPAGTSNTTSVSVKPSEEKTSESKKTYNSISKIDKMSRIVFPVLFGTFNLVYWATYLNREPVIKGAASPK

Compound `CCc1c(C(=O)OC)ncc2[nH]c3cc(OC)c(OC)cc3c12` has an Efficacy [1] of -57%, an Efficacy [2] of -53% and an Efficacy [3] of -71%. It also gave an Efficacy [4] of -62%.

`CNC1=Nc2ccc(Cl)cc2C(c2ccccc2)=[N+]([O-])C1` showed an Efficacy [2] of 111%, an Efficacy [3] of 100% and an Efficacy [4] of 113%.

`Cc1cc(-c2nnc3c4ccccc4c(OCc4cn(C)nn4)nn23)no1` showed an Efficacy [1] of -40%, an Efficacy [2] of 16% and an Efficacy [3] of -15%. The Efficacy [4] was -7%.

Compound `Cc1cc(-c2nncc3c(C(C)(C)C)c(OCc4ncnn4C)nn23)no1` has a bioavailability [5] of 8%, a Ki [6] of 395 nM and an Occupancy [7] of 0.35 mg/kg. It also gave a bioavailability [8] of 52%, a Ki [9] of 0.85 nM and an Efficacy [1] of -55%. The Ki [10] was 0.83 nM, the Efficacy [2] was 6% and the Ki [11] was over 4000 nM. The Efficacy [3] was -16%, the Ki [12] was 0.77 nM and the Efficacy [4] was -9%. It also gave a Ki [13] of 1.4 nM.
